From ChEMBL document CHEMBL1148286

What was measured:
[1] = molecular target: Transthyretin (Homo sapiens) (UniProt P02766); test: Transthyretin (TTR) amyloidogenesis inhibition activity by employing an acid-mediated (pH 4.4) WTTTR amyloid fibril formation assay, at 7.2 uM conc.; assay type: functional
Method in brief: (§1)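 WT TTR (3.6 µM tetramer) in 10 mM phosphate, 100 mM KCl, 1 mM EDTA pH 7.6, preincubated 30 min at 25 °C with compound from DMSO stock. Acidified to pH 4.4 with acetate buffer, then held 72 h at 37 °C without agitation. Turbidity read at 350 and 400 nm after vortexing. Expressed as % of the no-inhibitor control; triplicate.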

[2] = molecular target: Transthyretin (Homo sapiens) (UniProt P02766); test: Transthyretin (TTR) amyloidogenesis inhibition activity by employing an acid-mediated (pH 4.4) WTTTR amyloid fibril formation assay, at 3.6 uM conc.; assay type: functional; method in brief: as §1
[3] = molecular target: Transthyretin (Homo sapiens) (UniProt P02766); test: Ability to bind TTR selectively over all other proteins in human blood plasma (equiv bound); assay type: cell-free
Method in brief: (§2)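 Human blood plasma (1.0 mL) incubated with compound from 1.44 mM DMSO stock (final 10.8 µM) at 37 °C for 24 h with rocking. Pre-cleared with quenched sepharose, then TTR captured on anti-TTR antibody sepharose at 4 °C, washed with TSA/0.05% saponin and TSA. Eluted with 100 mM triethylamine pH 11.5. Ligand:TTR stoichiometry measured by reverse-phase HPLC (maximum 2 per tetramer).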

[4] = molecular target: Transthyretin (Homo sapiens) (UniProt P02766); test: Ability to bind TTR selectively over all other proteins in human blood plasma (equiv bound); None observed; assay type: cell-free; method in brief: as §2
[5] = molecular target: Transthyretin (Homo sapiens) (UniProt P02766); test: The second dissociation constant for binding to WT TTR determined by isothermal titration calorimetry (25 C, pH 8.0)
[6] = molecular target: Transthyretin (Homo sapiens) (UniProt P02766); test: The first dissociation constant for binding to WT TTR determined by isothermal titration calorimetry (25 C, pH 8.0)

Row | SMILES | Fibril formation [1] [%] | Fibril formation [2] [%] | Plasma selectivity [3] | further results
1 | O=Cc1cccc(-c2cc(F)cc(F)c2)c1 | 64.3 | – | – | –
2 | O=Cc1ccc(-c2cc(Cl)cc(Cl)c2)cc1 | 25.4 | – | – | –
3 | OCc1cccc(-c2cc(Cl)cc(Cl)c2)c1 | 3.3 | 30 | 0.89 | –
4 | O=Cc1cccc(-c2cc(Cl)cc(Cl)c2)c1 | 4.4 | 30.6 | 1.3 | –
5 | O=C(O)c1ccc(-c2cc(F)c(O)c(F)c2)cc1 | 3.4 | 31.7 | 0.07 | –
6 | O=C(O)c1ccc(-c2ccc(F)cc2)cc1 | 13.3 | – | – | –
7 | OCc1ccccc1-c1ccccc1 | 81 | – | – | –
8 | Fc1ccccc1-c1ccccc1 | 99.4 | – | – | –
9 | O=C(O)c1cc(-c2ccc(F)cc2)ccc1O | 2.6 | 38.7 | 0.09 | –
10 | Oc1cccc(-c2ccc(F)cc2F)c1 | 31.5 | – | – | –
11 | O=C(O)c1ccc(-c2ccc(F)cc2F)cc1 | 2.6 | 32.6 | 0.2 | –
12 | O=Cc1ccc(-c2ccccc2)cc1 | 93.5 | – | – | –
13 | O=C(O)c1cccc(-c2ccc(F)cc2F)c1 | 9.1 | 39.4 | – | Plasma selectivity [4]: None observed
14 | O=C(O)c1cccc(-c2ccccc2F)c1 | 9.8 | 39.4 | None observed | –
15 | OCc1ccccc1-c1cc(Cl)cc(Cl)c1 | 7.7 | 33.6 | – | Plasma selectivity [4]: None observed
16 | O=C(O)c1ccccc1-c1cc(Cl)cc(Cl)c1 | 45.4 | – | – | –
17 | O=C(O)c1cc(-c2ccc(Cl)cc2Cl)ccc1O | 3.6 | 29.9 | 0.27 | –
18 | Oc1ccc(-c2cc(F)cc(F)c2)cc1 | 16.4 | – | – | –
19 | Oc1cccc(-c2cc(F)cc(F)c2)c1 | 10.2 | 40.9 | 0.18 | –
20 | COc1ccc(-c2ccc(F)cc2F)cc1C(=O)O | 69.9 | – | – | –
21 | OCc1cccc(-c2ccccc2)c1 | 85.5 | – | – | –
22 | O=C(O)c1ccc(-c2ccccc2)cc1 | 14.3 | 51.5 | 0.08 | –
23 | O=C(O)c1cccc(-c2ccc(F)cc2)c1 | 15.7 | – | – | –
24 | Oc1ccc(-c2ccccc2F)cc1 | 19.6 | – | – | –
25 | Oc1cccc(-c2ccccc2)c1 | 61.2 | – | – | –
26 | O=C(O)c1cc(-c2cc(F)cc(F)c2)ccc1O | 1 | 35.5 | None observed | –
27 | O=C(O)c1cccc(-c2cc(Cl)cc(Cl)c2)c1 | 3 | 32.7 | 0.8 | –
28 | O=C(O)c1ccc(-c2cc(Cl)c(O)c(Cl)c2)cc1 | 3.8 | 25.8 | 0.26 | –

Row | SMILES | Fibril formation [1] [%] | Fibril formation [2] [%] | Plasma selectivity [3] | further results
29 | Oc1cccc(-c2ccc(F)cc2)c1 | 46.3 | – | – | –
30 | O=C(O)c1cccc(-c2cc(F)cc(F)c2)c1 | 5.6 | 35.7 | 0.23 | –
31 | Fc1ccc(-c2ccccc2)cc1 | 100 | – | – | –
32 | COC(=O)c1cc(-c2ccc(F)cc2F)ccc1O | 38.5 | – | – | –
33 | OCc1ccc(-c2cc(Cl)cc(Cl)c2)cc1 | 5.9 | 38.9 | 0.54 | –
34 | OCc1ccc(-c2ccccc2)cc1 | 100 | – | – | –
35 | O=C(O)c1cc(-c2ccccc2F)ccc1O | 2.5 | 38.7 | 0.07 | –
36 | O=C(O)c1ccc(-c2cc(Cl)cc(Cl)c2)cc1 | 4.9 | 41.2 | 1.56 | –
37 | Oc1ccc(-c2ccc(F)cc2F)cc1 | 32.4 | – | – | –
38 | Fc1cc(F)cc(-c2ccccc2)c1 | 100 | – | – | –
39 | Fc1ccc(-c2ccccc2)c(F)c1 | 100 | – | – | –
40 | O=C(O)c1cccc(-c2cc(Cl)c(O)c(Cl)c2)c1 | 4.4 | 25.5 | 0.12 | –
41 | O=C(O)c1cc(-c2ccc(F)cc2F)ccc1O | 3.4 | 37 | – | –
42 | O=C(O)c1cccc(-c2c(F)cccc2F)c1 | 6.7 | 35.1 | 0.29 | –
43 | O=Cc1ccc(-c2cc(F)cc(F)c2)cc1 | 69.6 | – | – | –
44 | O=C(O)c1ccc(-c2c(F)cccc2F)cc1 | 4.5 | 28.5 | – | Kd2 [5]: 1300 nM
45 | O=Cc1ccccc1-c1cc(Cl)cc(Cl)c1 | 7.1 | 34.5 | 1.96 | –
46 | O=C(O)c1cc(-c2ccccc2)ccc1O | 15.4 | 47.4 | – | Plasma selectivity [4]: None observed
47 | O=C(O)c1cccc(-c2cc(F)c(O)c(F)c2)c1 | 3.5 | 38.5 | None observed | –
48 | Clc1cc(Cl)cc(-c2ccccc2)c1 | 52.2 | – | – | –
49 | O=C(O)c1cccc(-c2ccccc2)c1 | 30.8 | – | – | –
50 | Oc1cccc(-c2ccccc2F)c1 | 19.5 | – | – | –
51 | Oc1ccc(-c2ccc(F)cc2)cc1 | 53.1 | – | – | –
52 | O=C(O)c1ccc(-c2ccccc2F)cc1 | 4.8 | 32.4 | 0.08 | –
53 | O=Cc1ccccc1-c1ccccc1 | 72.5 | – | – | –
54 | O=Cc1cccc(-c2ccccc2)c1 | 35.4 | – | – | –
55 | O=C(O)c1ccc(-c2cc(F)cc(F)c2)cc1 | 3.7 | 35.7 | 1.27 | Kd1 [6]: 9 nM; Kd2 [5]: 1100 nM
